Data: ChEMBL document CHEMBL1154792, “chi-Conopeptide pharmacophore development: toward a novel class of norepinephrine transporter inhibitor (Xen2174) for pain” (J Med Chem, 2009)
The source made the active and inactive calls. The rule behind the calls is not given here.

Target: Sodium-dependent noradrenaline transporter (Homo sapiens, UniProt P23975)
Test: Displacement of [3H]nisoxetine from human NET expressed in COS7 cells
Type: cell-based
Conditions: COS-7
How it was run: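 Membranes from COS-7 cells transfected with human NET were incubated with [3H]nisoxetine (4.3 nM) with or without peptide (1 nM to 100 μM, triplicate) for 1 h at RT. Filter-retained radioactivity was counted by liquid scintillation, and values are given as pIC50. Data are means of 2–5 experiments in triplicate; peptide concentration was set by calibrated HPLC at 214 nm.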

Sequence of Sodium-dependent noradrenaline transporter (P23975 whole entry): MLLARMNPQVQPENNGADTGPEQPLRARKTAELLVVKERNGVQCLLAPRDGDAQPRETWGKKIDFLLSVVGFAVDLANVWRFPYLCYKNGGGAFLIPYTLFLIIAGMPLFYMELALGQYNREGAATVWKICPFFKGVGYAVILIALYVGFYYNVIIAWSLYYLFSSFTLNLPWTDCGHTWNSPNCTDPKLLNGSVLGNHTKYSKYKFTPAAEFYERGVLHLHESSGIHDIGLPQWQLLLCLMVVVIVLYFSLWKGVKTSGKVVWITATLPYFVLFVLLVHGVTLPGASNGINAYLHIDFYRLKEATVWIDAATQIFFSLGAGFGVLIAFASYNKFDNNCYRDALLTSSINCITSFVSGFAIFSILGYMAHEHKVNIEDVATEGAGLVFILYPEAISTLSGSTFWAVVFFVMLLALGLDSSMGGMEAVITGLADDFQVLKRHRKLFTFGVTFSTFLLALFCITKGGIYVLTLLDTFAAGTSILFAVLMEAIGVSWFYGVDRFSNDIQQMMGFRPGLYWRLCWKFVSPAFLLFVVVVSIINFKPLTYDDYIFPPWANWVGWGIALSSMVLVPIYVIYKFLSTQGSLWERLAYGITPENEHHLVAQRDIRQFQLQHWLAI

For `CC(C)C[C@@H]1NC(=O)[C@H](CCCCN)NC(=O)[C@H](Cc2ccc(O)cc2)NC(=O)CNC(=O)C[C@@H]2CSSC[C@H](CC(=O)N[C@@H](Cc3cnc[nH]3)C(=O)N3CC[C@H](O)[C@H]3C(=O)N[C@H](CC(=O)O)CSSC[C@H](NC(=O)[C@@H](NC(=O)CNC(=O)[C@@H]3CCC(=O)N3)C(C)C)CC(=O)N2)NC1=O`, the Activity was “inactive”.
